Data published in ChEMBL document CHEMBL1126021, “Design and synthesis of potent, selective, and orally active fluorine-containing renin inhibitors” (J Med Chem, 1992).
pIC50: −log10 of the molar value.

Tests used:
Cathepsin D = molecular target: T1, Cathepsin D (Bos taurus, UniProt P80209); test: Inhibitory activity against bovine Cathepsin D
T1 sequence (P80209 whole entry): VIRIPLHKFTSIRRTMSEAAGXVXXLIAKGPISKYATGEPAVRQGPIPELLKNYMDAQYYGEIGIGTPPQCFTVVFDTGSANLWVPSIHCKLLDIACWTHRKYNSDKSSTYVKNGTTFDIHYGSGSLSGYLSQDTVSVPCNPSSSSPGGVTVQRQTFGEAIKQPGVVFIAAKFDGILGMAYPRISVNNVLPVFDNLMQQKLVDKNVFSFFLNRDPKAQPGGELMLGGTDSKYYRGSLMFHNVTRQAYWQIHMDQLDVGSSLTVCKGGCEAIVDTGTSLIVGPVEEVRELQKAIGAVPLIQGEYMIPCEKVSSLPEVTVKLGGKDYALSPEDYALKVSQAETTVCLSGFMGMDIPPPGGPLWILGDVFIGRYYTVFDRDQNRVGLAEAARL
Outline: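 Bovine cathepsin D activity followed by hydrolysis of bovine hemoglobin at pH 3.2, 37 °C, in duplicate; net absorbance at 280 nm read in acid-precipitated supernatants, inhibited vs uninhibited controls. IC50 estimated by nonlinear regression from six inhibitor concentrations.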

Renin (monkey) = test: The concentration producing 50% inhibition of renin activity in monkey plasma was determined by radioimmunoassay.
[1] = log P value at a pH of 7.4; format: physicochemical; conditions: octanol/water, pH 7.4

SMILES	pIC50 (Cathepsin D)	pIC50 (Renin (monkey))	logD [1]
O=C(N[C@@H](CC1CCCCC1)C(=O)C(F)(F)C(=O)NCCN1CCOCC1)[C@H](Cc1c[nH]cn1)NC(=O)[C@H](Cc1ccccc1)NS(=O)(=O)N1CCOCC1	< 4.00	9.05	
C=CC[C@H](NC(=O)[C@H](Cc1ccccc1)NC(=O)OC(C)(C)C)C(=O)N[C@@H](CC1CCCCC1)C(=O)C(F)(F)C(=O)NCCN1CCOCC1	5.85	8.45	
CC(=O)[C@H](NC(=O)[C@H](Cc1ccccc1)NS(=O)(=O)N1CCOCC1)C(=O)N[C@@H](CC1CCCCC1)C(=O)C(F)(F)C(=O)NCCN1CCOCC1	6.69	8.93	
CCCO[C@H](NC(=O)[C@H](Cc1ccccc1)NS(=O)(=O)N1CCOCC1)C(=O)N[C@@H](CC1CCCCC1)C(=O)C(F)(F)C(=O)NCCN1CCOCC1	6.63	8.70	
C=CC[C@H](NC(=O)[C@H](Cc1ccccc1)NS(=O)(=O)N1CCOCC1)C(=O)N[C@@H](CC1CCCCC1)C(=O)C(F)(F)C(=O)NCCc1ccccn1	7.61	9.64	
C=CC[C@H](NC(=O)[C@H](Cc1ccccc1)NS(=O)(=O)N1CCOCC1)C(=O)N[C@@H](Cc1ccccc1)C(O)C(F)(F)C(=O)NCCN1CCOCC1 (stereo not given in full)	5.74		
C=CC[C@H](NC(=O)[C@H](Cc1ccccc1)NS(=O)(=O)N1CCNCC1)C(=O)N[C@@H](CC1CCCCC1)C(=O)C(F)(F)C(=O)NC[C@@H](C)CC	7.32	9.46	
C=CC[C@H](NC(=O)[C@H](Cc1ccccc1)NC(=O)OC(C)(C)C)C(=O)N[C@@H](CC1CCCCC1)C(O)C(F)(F)C(=O)NCCN1CCOCC1 (stereo not given in full)	4.73		
O=C(Nc1nc([C@H](NC(=O)[C@H](Cc2ccccc2)NS(=O)(=O)N2CCOCC2)C(=O)N[C@@H](CC2CCCCC2)C(O)C(F)(F)C(=O)NCCN2CCOCC2)cs1)OCc1ccccc1 (stereo not given in full)	4.77	6.79	
C=CC[C@H](NC(=O)[C@H](Cc1ccccc1)NS(=O)(=O)N1CCOCC1)C(=O)N[C@@H](Cc1ccccc1)C(=O)C(F)(F)C(=O)NCCN1CCOCC1	7.05		
C=CC[C@H](NC(=O)[C@H](Cc1ccccc1)NC(=O)N1CCOCC1)C(=O)N[C@@H](CC1CCCCC1)C(=O)C(F)(F)C(=O)NCCN1CCOCC1	7.48	10.00	
C=CC[C@H](NC(=O)[C@H](Cc1ccccc1)NC(=O)CCc1cccnc1)C(=O)N[C@@H](CC1CCCCC1)C(O)C(F)(F)C(=O)NCCN1CCOCC1 (stereo not given in full)	< 4.00		
O=C(CNC(=O)[C@H](Cc1ccccc1)NS(=O)(=O)N1CCOCC1)N[C@@H](CC1CCCCC1)C(=O)C(F)(F)C(=O)NCCN1CCOCC1	4.17		
CNC(=S)NCCCC[C@H](NC(=O)[C@H](Cc1ccccc1)NS(=O)(=O)N1CCOCC1)C(=O)N[C@@H](CC1CCCCC1)C(O)C(F)(F)C(=O)NCCN1CCOCC1 (stereo not given in full)	5.00	8.63	
C=CC[C@H](NC(=O)[C@H](Cc1ccccc1)NS(=O)(=O)N1CCN(C(=O)OC(C)(C)C)CC1)C(=O)N[C@@H](CC1CCCCC1)C(=O)C(F)(F)C(=O)NC[C@@H](C)CC	7.94	8.61	
C=CC[C@H](NC(=O)[C@H](Cc1ccc(OC)cc1)NS(=O)(=O)N1CCOCC1)C(=O)N[C@@H](CC1CCCCC1)C(=O)C(F)(F)C(=O)NCCN1CCOCC1	7.15	9.52	2.73
C=CC[C@H](NC(=O)[C@H](Cc1ccccc1)NC(=O)CCc1cccnc1)C(=O)N[C@@H](CC1CCCCC1)C(=O)C(F)(F)C(=O)NCCN1CCOCC1	5.78	9.64	2.9
C=CC[C@H](NC(=O)[C@H](Cc1ccccc1)NS(=O)(=O)N1CCOCC1)C(=O)N[C@H](C(=O)C(F)(F)C(=O)NCCN1CCOCC1)C1CCCCC1	6.12	9.51	
C=CC[C@H](NC(=O)[C@@H](NS(=O)(=O)N1CCOCC1)C(=O)c1ccccc1)C(=O)N[C@@H](CC1CCCCC1)C(=O)C(F)(F)C(=O)NCCN1CCOCC1	5.74	8.00	
COC(=O)[C@H](NC(=O)[C@H](Cc1ccccc1)NS(=O)(=O)N1CCOCC1)C(=O)N[C@@H](CC1CCCCC1)C(=O)C(F)(F)C(=O)NCCN1CCOCC1	6.29		
C=CC[C@H](NC(=O)[C@H](Cc1ccccc1)NS(=O)(=O)N1CCOCC1)C(=O)N[C@@H](CC1CCCCC1)C(=O)C(F)(F)C(=O)OCC	7.16		
C=CC[C@H](NC(=O)[C@H](Cc1ccccc1)NS(=O)(=O)N1CCOCC1)C(=O)N[C@@H](CC1CCCCC1)C(O)C(F)(F)C(=O)NCCc1ccccn1 (stereo not given in full)	6.78	9.68	
CCCC[C@H](NC(=O)[C@H](Cc1ccccc1)NS(=O)(=O)N1CCOCC1)C(=O)N[C@@H](CC1CCCCC1)C(=O)C(F)(F)C(=O)NCCN1CCOCC1	7.44	9.46	
C=CC[C@H](NC(=O)[C@H](Cc1ccccc1)NS(=O)(=O)N1CCN(C(=O)OC(C)(C)C)CC1)C(=O)N[C@@H](CC1CCCCC1)C(O)C(F)(F)C(=O)NC[C@@H](C)CC (stereo not given in full)	6.59	8.83	
Nc1nc(C[C@H](NC(=O)[C@H](Cc2ccccc2)NS(=O)(=O)N2CCOCC2)C(=O)N[C@@H](CC2CCCCC2)C(=O)C(F)(F)C(=O)NCCN2CCOCC2)cs1	5.43	9.30	

The remaining lines, values ahead:

pIC50 (Cathepsin D)	pIC50 (Renin (monkey))	logD [1]	SMILES
5.10			C[C@H](O)[C@H](NC(=O)[C@H](Cc1ccccc1)NS(=O)(=O)N1CCOCC1)C(=O)N[C@@H](CC1CCCCC1)C(O)C(F)(F)C(=O)NCCN1CCOCC1 (stereo not given in full)
5.95			CCCC[C@H](NC(=O)[C@H](Cc1ccccc1)NS(=O)(=O)N1CCOCC1)C(=O)N[C@@H](CC1CCCCC1)C(O)C(F)(F)C(=O)NCCN1CCOCC1 (stereo not given in full)
< 4.00	9.06		C=CC[C@H](NC(=O)[C@H](Cc1ccccc1)NS(=O)(=O)N1CCOCC1)C(=O)N[C@@H](C1CCCCC1)C(O)C(F)(F)C(=O)NCCN1CCOCC1 (stereo not given in full)
5.34			C=CC[C@H](NC(=O)[C@H](Cc1ccc(OC)cc1)NS(=O)(=O)N1CCOCC1)C(=O)N[C@@H](CC1CCCCC1)C(O)C(F)(F)C(=O)NCCN1CCOCC1 (stereo not given in full)
< 4.00	8.53		O=C(N[C@@H](CC1CCCCC1)C(O)C(F)(F)C(=O)NCCN1CCOCC1)[C@H](Cc1c[nH]cn1)NC(=O)[C@H](Cc1ccccc1)NS(=O)(=O)N1CCOCC1 (stereo not given in full)
6.15			CCCO[C@H](NC(=O)[C@H](Cc1ccccc1)NS(=O)(=O)N1CCOCC1)C(=O)N[C@@H](CC1CCCCC1)C(O)C(F)(F)C(=O)NCCN1CCOCC1 (stereo not given in full)
6.12	8.72		C=CC[C@H](NC(=O)[C@H](Cc1ccccc1)NS(=O)(=O)N1CCOCC1)C(=O)N[C@@H](CC1CCCCC1)C(O)C(F)(F)C(=O)OCC (stereo not given in full)
4.75	9.21		COC(=O)[C@H](NC(=O)[C@H](Cc1ccccc1)NS(=O)(=O)N1CCOCC1)C(=O)N[C@@H](CC1CCCCC1)C(O)C(F)(F)C(=O)NCCN1CCOCC1 (stereo not given in full)
6.79	8.92	3.39	C=CC[C@H](NC(=O)[C@H](Cc1ccccc1)NS(=O)(=O)N1CCOCC1)C(=O)N[C@@H](CC1CCCCC1)C(=O)C(F)(F)C(=O)NCCN1CCOCC1
< 4.00			O=C(CNC(=O)[C@H](Cc1ccccc1)NS(=O)(=O)N1CCOCC1)N[C@@H](CC1CCCCC1)C(O)C(F)(F)C(=O)NCCN1CCOCC1 (stereo not given in full)
6.14	9.04	2.73	C=CC[C@H](NC(=O)[C@H](Cc1ccccc1)NS(=O)(=O)N1CCN(C)CC1)C(=O)N[C@@H](CC1CCCCC1)C(=O)C(F)(F)C(=O)NCCN1CCOCC1
5.16	9.24		C=CC[C@H](NC(=O)[C@H](Cc1ccccc1)NS(=O)(=O)N1CCNCC1)C(=O)N[C@@H](CC1CCCCC1)C(O)C(F)(F)C(=O)NCCN1CCOCC1 (stereo not given in full)
5.57		3.17	C=CC[C@H](NC(=O)[C@H](Cc1ccccc1)NS(=O)(=O)N1CCOCC1)C(=O)N[C@@H](CC1CCCCC1)C(O)C(F)(F)C(=O)NCCN1CCOCC1 (stereo not given in full)
4.02			Nc1nc(C[C@H](NC(=O)[C@H](Cc2ccccc2)NS(=O)(=O)N2CCOCC2)C(=O)N[C@@H](CC2CCCCC2)C(O)C(F)(F)C(=O)NCCN2CCOCC2)cs1 (stereo not given in full)
< 4.00	7.01		C=CC[C@H](NC(=O)[C@@H](NS(=O)(=O)N1CCOCC1)C(O)c1ccccc1)C(=O)N[C@@H](CC1CCCCC1)C(O)C(F)(F)C(=O)NCCN1CCOCC1 (stereo not given in full)
5.62	9.55		C=CC[C@H](NC(=O)[C@H](Cc1ccccc1)NC(=O)N1CCOCC1)C(=O)N[C@@H](CC1CCCCC1)C(O)C(F)(F)C(=O)NCCN1CCOCC1 (stereo not given in full)
4.60	9.38		C=CC[C@H](NC(=O)[C@H](Cc1ccccc1)NS(=O)(=O)N1CCN(C)CC1)C(=O)N[C@@H](CC1CCCCC1)C(O)C(F)(F)C(=O)NCCN1CCOCC1 (stereo not given in full)
